A selection: hits, their analogues and other compounds. The true share with any hit is near 1.8%.
M5 antag: blocks acetylcholine activation of human M5 receptor; AID 624040; CHO-hM5 cells, Fluo-8 calcium fluorescence, ACh EC80; inhibition, % at 3 µM; 0.59% of 360,000 active;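 active means inhibition above a per-plate cutoff, the mean of that plate's test compounds plus 3 SD, cut at about 27% in these data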;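 further: 0% = acetylcholine EC80 with DMSO and 100% = DMSO without agonist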
M4 ag: CHRM4 agonism in calcium assay; CHO-K1 hM4/Gqi5, Fluo-8 calcium fluorescence; vehicle 0%, full acetylcholine response 100%; activation, % at 3 µM; 0.14% of 360,000 active;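 active means activation above the run mean over all test wells plus 3 SD, cut at about 32% in these data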;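 further: peak over basal fluorescence ratio per well then scaled between controls; 0% = DMSO wells and 100% = acetylcholine at EC100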
Target sequence (P08173 whole entry, looked up): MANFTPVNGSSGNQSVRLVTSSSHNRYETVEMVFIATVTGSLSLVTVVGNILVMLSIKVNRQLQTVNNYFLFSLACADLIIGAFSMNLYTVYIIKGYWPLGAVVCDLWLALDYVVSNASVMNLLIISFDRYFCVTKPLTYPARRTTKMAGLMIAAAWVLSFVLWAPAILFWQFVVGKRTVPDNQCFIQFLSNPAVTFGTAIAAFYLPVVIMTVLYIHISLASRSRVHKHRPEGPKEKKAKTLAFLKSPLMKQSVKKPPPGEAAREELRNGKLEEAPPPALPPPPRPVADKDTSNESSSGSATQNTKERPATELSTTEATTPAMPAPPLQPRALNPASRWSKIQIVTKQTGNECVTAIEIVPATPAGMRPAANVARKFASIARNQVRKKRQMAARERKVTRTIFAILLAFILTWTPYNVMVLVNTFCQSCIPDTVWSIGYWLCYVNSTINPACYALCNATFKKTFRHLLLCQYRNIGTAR
CHRM5 agonist: CHRM5 agonism in calcium assay | CHO-K1 hM5 cells, Fluo-8 calcium fluorescence; 0% DMSO wells, 100% maximal acetylcholine response | activation, % at 3 µM | 0.19% of 360,000 active | AID 624037;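 active means activation above the run's mean over test compounds plus 3 SD, cut at about 23% in these data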;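 further: signal is peak over basal fluorescence ratio across the kinetic read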
CHRM4 antagonist: CHRM4 antagonism in calcium assay | P08173 | CHO-hM4 cells, ACh EC80, Fluo-8 calcium fluorescence | inhibition, % at 3 µM | 0.73% of 360,000 active | AID 624125;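 active means inhibition above its plate's cutoff, the mean inhibition of sample wells plus 3 SD, cut at about 27% in these data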;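 further: 0% = acetylcholine EC80 with DMSO and 100% = DMSO without agonist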
CHRM5 PAM: potentiates acetylcholine response at human M5 receptor | P08912 | CHO-K1 hM5, Fluo-8 calcium, ACh EC20 PAM; 0% = ACh EC20, 100% = ACh EC100 | activation, % at 3 µM | 0.3% of 360,000 active;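 active means activation above the run cutoff, the mean activation of all test compounds plus 3 SD, cut at about 18% in these data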
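Probe or stimulus: acetylcholine, EC20 level; Assay system: human M5 receptor in CHO-K1 cells; Schedule: compound preincubation 140 s before EC20 acetylcholine addition; Technique: intracellular calcium via Fluo-8 fluorescence; Dosing: single-point, 3 µM nominal; Read-out basis: percent activation from peak-over-basal fluorescence ratio, scaled EC20-to-EC100 acetylcholine; Repeats: one well per compound, no replicates.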
CHRM4 PAM: positive allosteric modulators of human muscarinic M4 receptor. P08173. CHO-K1 hM4/Gqi5, Fluo-8 calcium fluorescence, ACh EC20; 0% = ACh EC20, 100% = maximal ACh. activation, % at 3 µM. 0.4% of 360,000 active. AID 624126;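 active means activation above its plate's cutoff, the mean activation of sample wells plus 3 SD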
Numbers without * were called inactive; ! = not active in a repeat.

SMILES	M5 antag	M4 ag	CHRM5 agonist	CHRM4 antagonist	CHRM5 PAM	CHRM4 PAM
CCc1nnc(NS(=O)(=O)c2ccc(NC(=S)NC(=O)/C=C/c3ccc(C(C)C)cc3)cc2)s1	12	-1	-7	27*	-21	-13
COc1cccc(N=Nc2ccc3cccnc3c2O)c1	21	43*	42*	19	-19	-13
COc1ccccc1C(=O)N/C(=C\c1cn(S(=O)(=O)N(C)C)c2ccccc12)C(=O)N1CCCC1	-14	4	2	-2	6	1
Cc1ccc2c(C)c(C(=O)NCc3ccc(S(N)(=O)=O)cc3)oc2c1C	4	2	4	-8	27*	4
Cc1cccc(C)c1NC(=O)C1CCCN(CCCc2ccccc2)C1 (configuration not stated)	22	2	-11	83*	-34	-25
COc1ccc2nc(NC(=O)Nc3ccccc3)sc2c1	5	18	7	43*	-13	-18
Nc1ccccc1C(=O)NCCCN1CCOCC1	0	-1	-3	6	-1	-7
O=C(Nc1c[nH]c(=O)[nH]c1=O)c1cccc(F)c1	13	1	-3	-2	-4	0
Cc1ccc(C(=O)N/C(=C\c2ccco2)C(=O)NCCN2CCOCC2)cc1C	10	0	-5	5	-3	9
Cc1nccn1CCc1n[nH]c(=S)n1Cc1ccccc1	33*	0	-11	22	-15	-10
O=C(O)/C=C/C(=O)NCc1ccccn1	1	1	1	-11	21*	7
O=C(NC(=S)Nc1ccc(F)c([N+](=O)[O-])c1)c1ccccc1F	8	0	-7	3	-8	-3
Cn1nc(C(F)(F)F)c(-c2ccc(Br)cc2)c1NC(=O)CSCC(=O)O	16	0	-2	-3	-1	12
CCOC(=O)C1CCCN(CCc2ccccc2)C1 (configuration not stated)	20	1	-17	37*	-32	-15
COc1ccc2c(c1)nc(-c1cccc(Br)c1)c(=O)n2C(c1ccccn1)c1nc2ccccc2[nH]1 (configuration not stated)	5	2	1	-10	1	12
COc1cc(-n2c(=O)c3ccccc3n(Cc3cccc(F)c3)c2=O)cc(OC)c1OC	-17	0	0	1	8	-6
CC(c1nc2ccccc2[nH]1)n1c(=O)c(-c2cccnc2)nc2ccccc21 (configuration not stated)	-18	-2	3	-15	18*	5
CNc1nc(Cl)c(SC)c(N2CCOCC2)n1	-4	1	-2	-7	3	2
CCc1ccc(Cn2nnc(C(=O)Nc3cccc(C)c3)c2N)cc1	3	4	6	5	-3	2
COc1ccc(NC(=O)C2C3C=CC4(O3)C2C(=O)N(CCN2CCCCC2)C4C(=O)NC2CCCC(C)C2C)cc1 (configuration not stated)	10	-1	-5	3	0	-2
O=C1c2cccc3c(N4CCCCC4)ccc(c23)C(=O)N1c1cccc(O)c1	37*	41*	141*	36*	-19	-24
CCn1c(SCC(=O)c2cc(C)n(CC3CCCO3)c2C)nc2ccccc21 (configuration not stated)	9	6	-6	-9	-5	-4
Cc1csc(-c2ccc3cc(Cl)cc(Cl)c3n2)n1	-13	1	0	-12	5	21*
CCOC(=O)/C(C(=Nc1ccccc1)Nc1ccccc1)=C(\C)O	-1	-1	3	-9	-1	4
CC(C)(C)c1ccc(C(O)CCCN2CCC(C(O)(c3ccccc3)c3ccccc3)CC2)cc1 (configuration not stated)	10	20	5	14	-7	-12
SMILES	M5 antag	M4 ag	CHRM5 agonist	CHRM4 antagonist	CHRM5 PAM	CHRM4 PAM
CC(=O)Nc1cc(-c2cccc(NS(C)(=O)=O)c2)cn2c(-c3ccc(F)c(Cl)c3)cnc12	12	19	3	7	-8	-6
O=C(Nc1cccnc1Cl)C1CCCN(c2ncnc3c2nc2n3CCCCC2)C1 (configuration not stated)	-15	3	-5	-35	4	18*
Nc1ccc(C(=O)O)c(O)c1	0	2	0	43*!	-1	8
Cc1ccc(NS(=O)(=O)c2ccc(C3CCCCC3)cc2)cc1	27*	12	5	49*	-18	-18
CC(C)N(C)C(=O)c1ccc(OC2CCN(CCc3ccccc3)CC2)cc1	3	2	-18	6	-4	-30
CC(C)(C)CC(C)(C)NC(=O)c1ccccc1	5	1	3	-6	1	2
O=C1c2cccc3c(N4CCCCC4)ccc(c23)C(=O)N1c1ccccc1O	35*	39*	28*	35*	-20	-17
O=C(NCc1cccnc1)Nc1cccc([N+](=O)[O-])c1	28*	1	-5	-3	-11	-1
c1cncc(CN2CCN(c3cc(-c4cnc5ccccc5c4)nc4ccnn34)CC2)c1	-2	1	0	2	-2	-3
CC1CC(C)CN(c2ncc3c(n2)CC(c2ccccc2Cl)CC3=O)C1 (configuration not stated)	-8	0	1	16	7	7
O=C(COc1ccc(-c2ccccc2)cc1)NNC(=O)NC1CCCCC1	-2	3	-2	87*	-6	-21
CCOc1ccc(NC(=O)Nc2cc(OCC(F)(F)F)cc(OCC(F)(F)F)c2)cc1	28*	10	1	9	-15	-9
Cc1onc(-c2ccccc2)c1CNC(=O)Nc1cccc(Cl)c1	11	15	6	-4	-31	-27
COc1ccccc1/C=C/C=NC1C(=O)N(c2ccccc2)[N+](C)=C1C (configuration not stated)	7	6	-5	3	-2	-6
CN1CCS/C1=C/C=C1\SC(=S)N(CC(=O)O)C1=O	5	15	31*	9	-7	-9
Nc1nc2n(n1)C(=O)CC(c1ccccc1)N2 (configuration not stated)	0	2	-2	-26	3	8
CCC(C)(NC(=O)c1ccccc1)C(=O)O (configuration not stated)	-2	1	-2	22	9	31*
Fc1ccc(Nc2nc(-c3ccncc3)nc3ccccc23)cc1	4	2	2	2	3	24*
CC(=O)Nc1cccc(NC(=O)C2CCCN2C(=O)Nc2cccc(C)c2)c1 (configuration not stated)	2	3	1	10	2	3
COc1cc(-c2noc(C3CCCN(C(=O)c4ccccc4)C3)n2)cc(OC)c1OC (configuration not stated)	-22	0	7	-11	-1	14*
